Measured values: ChEMBL document CHEMBL1122243, “5-p-benzoquinonyl-2'-deoxyuridine 5'-phosphate: a possible mechanism-based inhibitor of thymidylate synthetase” (J Med Chem, 1983)

What was measured:
[1] = target: T1, Thymidylate synthase (Lactobacillus casei) (UniProt P00469); experiment: Inactivation of thymidylate synthetase measur as kcat at 6.8 pH 30 degrees Celsius temp; settings: Lacticaseibacillus casei
T1 sequence (whole entry): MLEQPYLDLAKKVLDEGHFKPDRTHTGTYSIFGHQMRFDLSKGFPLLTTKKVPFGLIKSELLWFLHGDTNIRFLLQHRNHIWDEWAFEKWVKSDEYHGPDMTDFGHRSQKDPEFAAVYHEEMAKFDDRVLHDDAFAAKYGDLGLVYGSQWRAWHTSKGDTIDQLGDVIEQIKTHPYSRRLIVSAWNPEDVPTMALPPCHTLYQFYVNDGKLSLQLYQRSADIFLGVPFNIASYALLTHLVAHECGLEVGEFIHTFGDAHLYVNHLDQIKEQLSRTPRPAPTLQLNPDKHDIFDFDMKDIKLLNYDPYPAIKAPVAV
Summary of the method: (§1)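 Thymidylate synthetase from methotrexate-resistant Lactobacillus casei, activated by dialysis against 0.1 M potassium phosphate pH 6.8 with 50 mM mercaptoethanol, then freed of thiol on Sephadex G-25. Enzyme at 0.1–0.4 μM preincubated at 30 °C in 6 mM potassium phosphate pH 6.8, 3 mM MgCl2, 0.12 mM EDTA with inhibitor, with or without substrate for protection. Aliquots were taken over time and assayed.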

[2] = target: T1, Thymidylate synthase (Lactobacillus casei); experiment: Inactivation of thymidylate synthetase measured as k2 at 6.8 pH 30 degrees Celsius temp; settings: Lacticaseibacillus casei
Summary of the method: (§2)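 L. casei (methotrexate-resistant) thymidylate synthetase, activated in 50 mM 2-mercaptoethanol, then freed of thiol on Sephadex G-25 in 0.05 M phosphate pH 6.8; 0.1–0.4 μM enzyme preincubated at 30 °C with inhibitor in 6 mM potassium phosphate pH 6.8, 3 mM MgCl2, 0.12 mM EDTA. Aliquots at 0–50 s assayed 60 s with 50 μM [5-3H]dUMP; ln % activity vs time gives kobs.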

Thymidylate synthase [3] = target: T2, Thymidylate synthase (Lactobacillus casei, UniProt P00469); experiment: Inactivation of thymidylate synthetase measured asKi at 6.8 pH 30 degrees Celsius temp; parameters: species or system Lacticaseibacillus casei; summary of the method: as §2
T2 sequence (P00469 whole entry): T1 sequence (whole entry)

[4] = target: T1, Thymidylate synthase (Lactobacillus casei); experiment: Substrate concentration measured for Inactivation of thymidylate synthetase at a dose 2.0 pH 6.8, 30 degrees Centigrade; settings: Lacticaseibacillus casei; summary of the method: as §1
[5] = target: T1, Thymidylate synthase (Lactobacillus casei); experiment: Inactivation of thymidylate synthetase measured as kobs at 0.6 pH 30 degrees Celsius temp; settings: Lacticaseibacillus casei; summary of the method: as §1
[6] = target: T1, Thymidylate synthase (Lactobacillus casei); experiment: Substrate concentration measured for Inactivation of thymidylate synthetase at a dose 0.6, pH 6.8, 30 degrees Centigrade; settings: Lacticaseibacillus casei; summary of the method: as §1
[7] = target: T1, Thymidylate synthase (Lactobacillus casei); experiment: Inactivation of thymidylate synthetase measured as kobs at 2.0 pH 30 degrees Celsius temp; settings: Lacticaseibacillus casei; summary of the method: as §1
[8] = target: T1, Thymidylate synthase (Lactobacillus casei); experiment: Substrate concentration measured for Inactivation of thymidylate synthetase at a dose 10.0 pH 6.8, 30 degrees Centigrade; settings: Lacticaseibacillus casei; summary of the method: as §1
[9] = target: T1, Thymidylate synthase (Lactobacillus casei); experiment: Inactivation of thymidylate synthetase measured as kobs at a dose 10.0, pH 6.8, 30 degrees Centigrade; settings: Lacticaseibacillus casei; summary of the method: as §1
[10] = target: T1, Thymidylate synthase (Lactobacillus casei); experiment: Substrate concentration measured for Inactivation of thymidylate synthetase at a dose 5.56, pH 6.8, 30 degrees Centigrade; settings: Lacticaseibacillus casei; summary of the method: as §1
[11] = target: T1, Thymidylate synthase (Lactobacillus casei); experiment: Inactivation of thymidylate synthetase measured as kobs at a dose 5.56, pH 6.8, 30 degrees Centigrade; settings: Lacticaseibacillus casei; summary of the method: as §1
[12] = target: T1, Thymidylate synthase (Lactobacillus casei); experiment: Inactivation of thymidylate synthetase measured as kcat at 6.8 pH 30 degrees Centigrade temp; settings: Lacticaseibacillus casei; summary of the method: as §2
[13] = target: T1, Thymidylate synthase (Lactobacillus casei); experiment: Inactivation of thymidylate synthetase measured as k2 at 7 pH 24 degrees Celsius temp; settings: Lacticaseibacillus casei
Thymidylate synthase [14] = target: T2, Thymidylate synthase; experiment: Inactivation of thymidylate synthetase measured as Ki at 6.8 pH 30 degrees Celsius temp; parameters: species or system Lacticaseibacillus casei; summary of the method: as §2
[15] = target: T1, Thymidylate synthase (Lactobacillus casei); experiment: Inactivation of thymidylate synthetase measured as kobs at a dose 10.0 pH 6.8, 30 degrees Centigrade; settings: Lacticaseibacillus casei; summary of the method: as §2
[16] = target: T1, Thymidylate synthase (Lactobacillus casei); experiment: Inactivation of thymidylate synthetase measured as kobs at a dose 1.0 pH 6.8, 30 degrees Centigrade; settings: Lacticaseibacillus casei; summary of the method: as §2
[17] = target: T1, Thymidylate synthase (Lactobacillus casei); experiment: Inactivation of thymidylate synthetase measured as kobs at a dose 3.0 pH 6.8, 30 degrees Centigrade; settings: Lacticaseibacillus casei; summary of the method: as §2
[18] = target: T1, Thymidylate synthase (Lactobacillus casei); experiment: Inactivation of thymidylate synthetase measured as kobs at a dose 30.0.0 pH 6.8, 30 degrees Centigrade; settings: Lacticaseibacillus casei; summary of the method: as §2
[19] = target: T1, Thymidylate synthase (Lactobacillus casei); experiment: Inactivation of thymidylate synthetase measured as k2 at 7 pH 4 degrees Celsius temp; settings: Lacticaseibacillus casei

Question: Which k cat [1] does the source give for O=c1[nH]c(=O)n([C@H]2C[C@H](O)[C@@H](COP(=O)(O)O)O2)cc1[N+](=O)[O-] [5-NITRO-DUMP] here?
Answer: The k cat was 0.146 s⁻¹.

Question: And the k2 [2]?
Answer: Its k2 is 300000 M⁻¹ s⁻¹.

Question: And the Ki (Thymidylate synthase [3])?
Answer: Its Ki is 0.5 µM.

Question: For O=C1C=CC(=O)C=C1, which Substrate [4] is on record?
Answer: Its Substrate is 0 µM.

Question: And the k obs [5]?
Answer: The k obs was 0.0025 s⁻¹.

Question: And the Substrate [6]?
Answer: Its Substrate is 0 µM.

Question: What about the k obs [7] of the same compound?
Answer: Its k obs is 0.0126 s⁻¹.

Question: For O=C1C=CC(=O)C(c2cn([C@H]3C[C@H](O)[C@@H](CO)O3)c(=O)[nH]c2=O)=C1, which Substrate [8] is on record?
Answer: The Substrate was 0 µM.

Question: And the k obs [9]?
Answer: The k obs was 0.0048 s⁻¹.

Question: What about the Substrate [10] of the same compound?
Answer: Its Substrate is 0 µM.

Question: And the k obs [11]?
Answer: Its k obs is 0.0029 s⁻¹.

Question: With O=C(CBr)c1cn(C2CC(O)C(OP(=O)(O)O)O2)c(=O)[nH]c1=O (centres undefined) as the compound, how does the k2 [2] read?
Answer: Its k2 is 32000.

Question: And the k cat [12]?
Answer: The k cat was 0.065 s⁻¹.

Question: What about the Ki (Thymidylate synthase [3]) of the same compound?
Answer: Its Ki is 2 µM.

Question: How did the k2 [13] turn out when NC(=O)CI was run?
Answer: The k2 was 7 M⁻¹.

Question: What does the source list for O=C(CBr)c1cn([C@H]2C[C@H](O)[C@@H](COP(=O)(O)O)O2)c(=O)[nH]c1=O?
Answer: k2 [2]: 600 M⁻¹ s⁻¹; k cat [12]: 0.0025 s⁻¹; Ki (Thymidylate synthase [14]): 4 µM

Question: With O=C1C=CC(=O)C(c2ccccc2)=C1 as the compound, how does the k obs [15] read?
Answer: The k obs was 0.025 s⁻¹.

Question: What about the k2 [2] of the same compound?
Answer: Its k2 is 2600.

Question: And the k obs [16]?
Answer: The k obs was 0.0034 s⁻¹.

Question: What about the k obs [17] of the same compound?
Answer: The k obs was 0.007 s⁻¹.

Question: What about the k obs [18] of the same compound?
Answer: Its k obs is 0.078 s⁻¹.

Question: Which k2 [19] does the source give for CCN1C(=O)C=CC1=O here?
Answer: The k2 was 13 M⁻¹.
